# Compound activity deposited in PubChem BioAssay by The Scripps Research Institute Molecular Screening Center.
# GSTO1 inh – inhibitors of recombinant GSTO1, primary screen, counter-screen for RBBP9 inhibitor project, biochemical, fluorescence polarization; AID 1974, 2009; inhibition, % at 5.96 µM; activity-based probe fluorescence polarization; Glutathione S-transferase omega-1 (Homo sapiens), P78417; actives 1.1% (n = 300,000);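 active means inhibition above the campaign mean inhibition plus 3 SD, cut at about 35% in these data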;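 further: 0% = GSTO1-1 with DMSO and 100% = wells lacking GSTO1-1 enzyme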
# Target sequence (P78417 whole entry, looked up): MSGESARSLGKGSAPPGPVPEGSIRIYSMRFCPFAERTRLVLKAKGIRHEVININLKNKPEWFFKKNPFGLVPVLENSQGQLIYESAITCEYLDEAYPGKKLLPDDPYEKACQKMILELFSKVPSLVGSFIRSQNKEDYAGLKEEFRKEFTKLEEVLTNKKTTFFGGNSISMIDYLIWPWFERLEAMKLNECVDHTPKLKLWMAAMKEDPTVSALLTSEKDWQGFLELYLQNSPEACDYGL
# PRMT1 inh – PRMT1 methyltransferase inhibitors, primary screen, biochemical, fluorescence polarization; recombinant PRMT1, activity-based probe fluorescence polarization; inhibition, % at 2.79 µM; actives 1.3% (n = 370,000); AID 652257, 2013;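 active means inhibition above about 21% made by adding two undisclosed values, limit read from the data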
# Fh CTSL1 inh – Fasciola hepatica cathepsin L1 inhibitors, primary screen, counter-screen for PFM18AAP inhibitor project, biochemical, QFRET, fluorogenic peptide substrate; recombinant F. hepatica cathepsin L1, Z-Leu-Arg-MCA fluorescence; inhibition, % at 5.96 µM; actives 0.49% (n = 300,000); AID 1906, 2009;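 active means inhibition above the mean of all tested compounds plus 3 SD, set per screening campaign, cut at about 17% in these data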;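 further: 0% = plate median of test compound wells and 100% = 1 µM Z-Phe-Ala-diazomethylketone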
# TDP2 inh – human TDP2 enzyme inhibitors, primary screen, biochemical, epi absorbance, recombinant enzyme; Tyrosyl-DNA phosphodiesterase 2 (Homo sapiens), O95551; T5PNP hydrolysis, p-nitrophenol absorbance 415 nm; inhibition, % at 12.8 µM; actives 0.34% (n = 370,000); AID 720702, 2013;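 active means inhibition above the mean of all tested compounds plus 3 SD, set per campaign, cut at about 25% in these data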;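 further: 0% = DMSO with enzyme and 100% = buffer with substrate but no TDP2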
# Target sequence (O95551 whole entry, looked up): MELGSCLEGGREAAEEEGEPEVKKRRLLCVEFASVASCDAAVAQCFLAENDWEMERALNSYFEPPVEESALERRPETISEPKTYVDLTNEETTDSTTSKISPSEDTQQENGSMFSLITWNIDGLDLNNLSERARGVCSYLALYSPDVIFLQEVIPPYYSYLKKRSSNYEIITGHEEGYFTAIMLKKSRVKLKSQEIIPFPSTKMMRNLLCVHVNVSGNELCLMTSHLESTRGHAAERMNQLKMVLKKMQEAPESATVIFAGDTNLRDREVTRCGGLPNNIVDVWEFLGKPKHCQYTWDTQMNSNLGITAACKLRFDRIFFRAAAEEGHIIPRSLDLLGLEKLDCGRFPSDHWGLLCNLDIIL
#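 Incubation: 2 h at 37 °C; Test system: recombinant human TDP2; Quantity: enzyme 120 nM; Read-out basis: percent inhibition; Medium: 50 mM Tris-HCl pH 7.5 with Mg2+, KCl, DTT, BSA; Repeats: single replicate; Compound: 12.8 µM single point, 1% DMSO; Signal: epi absorbance; Reagent: 5 mM T5PNP chromogenic substrate; Benchmarks: no-enzyme high, DMSO-plus-enzyme low.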
# PAD4 FP inh – human PAD4 inhibitors, primary screen, biochemical, fluorescence polarization, 1536-well format. recombinant PAD4, RCA probe fluorescence polarization. inhibition, % at 6.36 µM. actives 0.41% (n = 330,000);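 active means percent inhibition above a cutoff equal to the mean of all tested compounds plus 3 SD, cut at about 15% in these data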;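 further: 0% = PAD4 with RCA probe and DMSO and 100% = probe without PAD4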
# The depositor's hits bear a star; . = not tested or not shown. The list is not random: actives were taken first. Their share in the collection is about 2.5%.
SMILES,GSTO1 inh,PRMT1 inh,Fh CTSL1 inh,TDP2 inh,PAD4 FP inh
CC(Cc1ccc(O)c(O)c1)C(C)Cc1ccc(O)c(O)c1 (stereo unspecified),52*,.,-1,.,-4
COC(=O)[C@]12C[C@H](CC(=O)NCc3ccc(OC)c(OC)c3)C(=O)N(CCC3=CCCCC3)C1=C[C@H](C1CCCC1)O[C@@H]2C,.,-1,.,-12,.
COC(=O)[C@]12C[C@H](CC(=O)NCc3cccc(C(F)(F)F)c3)C(=O)N(Cc3ccco3)C1=C[C@H](C1CCCC1)O[C@@H]2C,.,-8,.,-13,.
O=S1(=O)CC2c3ccc(F)cc3CN2CN1Cc1ccc(F)cc1 (stereo unspecified),.,-1,.,2,.
CCN(CC)C(=O)c1sc2nc(N3CCOCC3)c3c(c2c1N)CCCC3,6,24*,0,-7,-1
Cc1c(Cl)cnc(NC(=O)CSc2nnnn2C)c1Cl,.,3,.,-11,-3
Cc1ccc(NC(=O)CSc2nnc(CSc3nc(C)cc(C)n3)n2Cc2ccco2)c(C)c1,2,-2,-1,6,-2
O=C(CN1C(=O)c2ccccc2C1=O)N1CCN(c2ccccc2)CC1,7,4,1,-7,1
COc1cccc(-c2nc(NCc3ccccc3)c3ccccc3n2)c1O,16,0,21*,-17,-8
COc1ccc(NS(=O)(=O)c2cccc(C(=O)N(C)Cc3cccs3)c2)cc1,14,3,27*,-12,-3
O=C(CCl)N1c2ccccc2OCC1c1ccccc1 (stereo unspecified),64*,-3,0,2,2
COc1ccccc1C1=NNC(=Nc2cccc(S(=O)(=O)N(C)C)c2)SC1,-6,22*,0,7,2
Cc1nonc1C(=O)N/N=C/c1ccc(O)c(O)c1,6,4,-1,-4,1
COc1ccc(-n2nc(C(=O)N3CCC(N4CCCCC4)CC3)c3c4ccccc4n(C)c3c2=O)cc1,-3,-2,19*,9,-5
Cc1c(NC(=O)CSCc2ccc(Cl)cc2Cl)cccc1C(=O)O,7,-4,19*,-17,1
O=C(c1ccccc1)c1cc(Cl)ccc1N1C(=O)C=CC1=O,.,91*,.,1,.
Cc1nnc2sc(SCC(=O)N3CCC(C)CC3)nn2c1=O,12,4,47*,5,1
CC(C)C[C@@H]1NC(=O)[C@H]2C[C@@]3(C)c4ccccc4N[C@H]3N2C1=O,.,-1,.,1,.
CCN1CCN(C(=O)c2ccccc2NC(=O)c2ccc(Cl)cc2)CC1,-3,-5,-3,-7,4
CCOC(=O)C1Nc2ccc(C(F)(F)F)cc2C2c3ccccc3CC12 (stereo unspecified),4,-1,9,18,3
COCCNC(=O)Cc1ccc(Br)cc1,-1,-1,-2,3,-2
C[C@@H]1OC(C2CCCCC2)N(C)[C@H]2C[C@H]3c4[nH]c5cccc(-c6cccc(F)c6)c5c4CCN3C(=O)[C@@H]12 (stereo partly specified),.,7,.,9,.
O=C1N2Cc3ccccc3C2CS(=O)(=O)N1Cc1ccccc1 (stereo unspecified),.,-1,.,3,.
CCC(C)n1c(-c2cccc(S(=O)(=O)N(CC)CC)c2)n[nH]c1=S (stereo unspecified),0,0,1,2,2
CCCS(=O)(=O)c1c(S(=O)(=O)CCC)c2c(C)cccn2c1C(N)=O,0,2,0,-1,-2
SMILES,GSTO1 inh,PRMT1 inh,Fh CTSL1 inh,TDP2 inh,PAD4 FP inh
CCOC(=O)N1CCN(C(=O)C[C@H]2C(=O)N(CCCOC)C3=CCCC[C@@]32C(=O)OCC)CC1,.,1,.,-4,.
Nc1nc(N)nc(-c2cc(O)ccc2O)n1,.,3,.,-3,-4
CCCCN(C)C(=O)c1cccc(OC2CCN(CC(C)(C)C)CC2)c1,3,6,0,1,-3
CCOc1ccc(N(CC(=O)Nc2c(C)n(C)n(-c3ccccc3)c2=O)S(=O)(=O)c2cccs2)cc1,.,-5,.,12,.
O=C1CC(NCC2CCCO2)C(=O)N1c1ccc(Cl)cc1 (stereo unspecified),-3,1,-2,-4,5
COc1ccccc1NS(=O)(=O)c1ccc(Cl)c(NC(=O)C(C)N2C(=O)c3ccccc3C2=O)c1 (stereo unspecified),6,1,25*,2,-7
CCOc1c(O)ccc(/C=C2\SC(=S)NC2=O)c1[N+](=O)[O-],56*,17,6,8,-17
Cc1cc(C(=O)NC(C)C2CCCO2)no1 (stereo unspecified),-12,-1,-4,5,-8
CC(=O)Oc1oc(-c2ccccc2)nc1C=Nc1ccc(N(C)C)cc1,6,4,18*,1,2
Cc1cccc2sc(N(CCN3CCOCC3)C(=O)CCS(=O)(=O)c3ccccc3)nc12,-2,5,17*,4,-4
Cc1nnc2ccc(N3CCN(C(=O)c4ccccc4)CC3)nn12,0,-4,-5,-1,-4
Cn1nnnc1SCC1=C(C(=O)O)N2C(=O)C(NC(=O)Cn3nc(C(F)F)cc3C3CC3)C2SC1 (stereo unspecified),2,24*,7,10,-7
CC(=O)n1cc(N(C(=O)CCl)c2ccccc2)c2ccccc21,77*,12,-2,-1,13
COc1cc(NCc2ccccc2O)c2ncccc2c1,.,18,.,-2,.
COc1ccc(OC)c(CN2C(=O)COc3ccccc3C2c2nnnn2C2CCCC2)c1 (stereo unspecified),.,3,.,2,.
CN[C@H]1C[C@H]2c3[nH]c4cccc(-c5ccc6c(c5)OCO6)c4c3CCN2C[C@H]1[C@H](C)O,.,0,.,4,.
COc1ccccc1CNC(=O)COC(=O)COc1ccccc1Cc1ccccc1,2,0,17*,5,-1
N#CC1=C(N)Oc2cc(N)ccc2C1c1ccc(F)cc1F (stereo unspecified),-6,24*,1,-14,-13
O=C(NCCc1ccccn1)c1ccc2c(c1)ncn2C1CCCCC1,.,1,.,6,.
Cc1cc2nc(-c3cccc(NC(=O)c4ccc(Br)o4)c3C)oc2cc1C,-4,6,18*,-3,6
O=C(CC1SC2=NCCN2C1=O)Nc1ccc(Cl)cc1 (stereo unspecified),6,5,-2,-5,-2
CC1CCC(NC(=O)c2nn(C)c3c2CSc2ccccc2-3)CC1 (stereo unspecified),-4,22*,-1,-11,3
Cc1ccc(-n2nc(C)c3c2OC(N)=C(C#N)C3c2ccco2)cc1 (stereo unspecified),36*,6,-2,7,-12
CCN(C)c1nc(C)nc2c1nnn2Cc1ccccc1,.,-1,.,1,.
